Where two headings read alike, the source gives them in different places.
How the values were obtained:
[1] = background statement, no reference given; cited from earlier work
P-STAT3 = experiment: Down-regulation of P-STAT3; assay type: cell-based; conditions: Homo sapiens, HEL, read-out: IC50 for P-STAT3 down-regulation
HEL cells = experiment: Drug-drug effect on cell survival / cell death; assay type: cell-based, human; conditions: for Cell death: 48 h
HSC70 (HSPA8) = experiment: HSC70; assay type: cell-based, human; conditions: HEL cells, Fig. 1b
Summary of the method: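 HEL human erythroleukemia cells were washed and resuspended in serum-free RPMI 1640 (1.2 × 10⁷ cells/200 μl). They were electroporated at 250 V and 250 μF (2-mm gap) with 200 nM HSPA1A/B siRNA, a two-mismatch control, or media only. Test compounds were added for the last 6 h of a 48-h incubation. Read-out was western blot with ECL detection, normalized to actin, at least triplicate.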

Molecule: C=CCNC1=C2C[C@@H](C)C[C@H](OC)[C@H](O)[C@@H](C)/C=C(\C)[C@H](OC(N)=O)[C@@H](OC)/C=C\C=C(/C)C(=O)NC(=CC1=O)C2=O [17-AAG, 17-allylamino-17-demethoxygeldanamycin]
- Solubility [1]: poor solubility

Molecule: CO[C@H]1/C=C\C=C(/C)C(=O)NC2=CC(=O)C(NCCN(C)C)=C(C[C@@H](C)C[C@H](OC)[C@H](O)[C@@H](C)/C=C(\C)[C@@H]1OC(N)=O)C2=O [17-DMAG, 17-(dimethyl-aminoethylamino)-17-demethoxygeldanamycin]
- IC50 (P-STAT3; 6 h): 450 nM
- IC50 (P-STAT3): 157 nM
- Cell death (HEL cells; 50% of the IC50, with HSP70 siRNA added): 50%
- Cell death (HEL cells; 50% of the IC50, without siRNA): ~ 10%
- Effect on HSC70 (HSPA8) expression (HSC70 (HSPA8)): affected by neither

Molecule: control-siRNA: version of HSPA1 siRNA with two mismatches, 5′-CGACCGAGACAAGCGCAAG-3′, used as control (chemistry not given here)
- Effect on cell survival (HEL cells; HEL cells): no effect
